We go through 1 compound from ChEMBL document CHEMBL4828745, “Discovery and Structure-Activity Relationships of Quinazolinone-2-carboxamide Derivatives as Novel Orally Efficacious Antimalarials” (J Med Chem, 2021).

Data set [1] concerns Plasmodium falciparum. Kind of data set: Antimalarial activity against Plasmodium falciparum TM90C2b harbouring Pf-crt, Pf-mdrl,Pfd-hfr, Pf-cytbQ0 mutated loci assessed as inhibition of parasite growth incubated for […] by [3H]hypoxanthine incorporation assay based liquid scintillation counting method. Format: functional, organism-based. A digest of the protocol: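 Drug-resistant laboratory P. falciparum strains were compared against the sensitive strain NF54. Growth inhibition was read by a modified [3H]hypoxanthine incorporation assay over 72 h. IC50 is the mean of two independent biological replicates. Chloroquine and artesunate served as controls.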

Data set [2] can be described thus: Fraction unbound in human plasma. It is filed as ADME, cell-free. An outline of the steps: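 Human plasma protein binding measured by rapid equilibrium dialysis.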
For data set [3], the system named is Plasmodium falciparum. Kind of data set: Antiplasmodial activity against liver stage Plasmodium falciparum NF54 sporozoites infected in human hepatocytes assessed as parasite killing measured after 96 hrs by schizont assay. It is filed as functional, organism-based. As to conditions: NF54, 96 h.
Data set [4] in a line: Stability in human plasma assessed as compound remaining at 1000 ng/ml after 2 hrs by LC-MS analysis. It is filed as ADME, cell-free. To be noted: read-out: Stability. A digest of the protocol: (§1)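 Pooled plasma (human, 3 donors; or male Sprague Dawley rat) spiked to nominal 1000 ng/mL, with at most 0.2% DMSO and 0.4% acetonitrile final. Held at 37 °C with timed aliquots. LC-MS against matrix standards with diazepam internal standard. Percent remaining is relative to the 5 min sample.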

Data set [5] relates to Plasmodium falciparum. Kind of data set: Antimalarial activity against Plasmodium falciparum Dd2 DSM265 mutant harbouring […] assessed as inhibition of parasite growth incubated for […] by [3H]hypoxanthine incorporation assay based liquid scintillation counting method. Format: functional, organism-based. An outline of the steps: (§2)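 Genetically engineered P. falciparum lines carried mutations introduced into the Dd2 wild-type strain, which was tested alongside them. Growth inhibition was read by [3H]hypoxanthine incorporation over 72 h. IC50 is the mean of two independent biological replicates. Chloroquine and artesunate served as controls.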

The nature of data set [6]: Stability in Sprague-Dawley rat plasma assessed as compound remaining at 1000 ng/ml after 2 hrs by LC-MS analysis. Format: ADME, cell-free. To be noted: read-out: Stability. A digest of the protocol: as §1
Data set [7] relates to Plasmodium falciparum. Kind of data set: Antimalarial activity against Plasmodium falciparum Dd2 […] mutant harbouring Pf-car1 assessed as inhibition of parasite growth incubated for […] by [3H]hypoxanthine incorporation assay based liquid scintillation counting method. Format: functional, organism-based. An outline of the steps:
as §2

A short description of data set [8]: Ratio of drug level in whole blood to plasma in Sprague-Dawley rat by LC-MS analysis. Format: ADME, cell-free. As to conditions: whole blood and plasma. A digest of the protocol:
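Apparent whole-blood-to-plasma partitioning measured in vitro in rat blood.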

Data set [9] can be described thus: Intrinsic clearance in mouse liver microsomes at […] by LC-MS/MS analysis. Format: ADME, Microsome. An outline of the steps: (§3)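 Liver microsomes (human, mouse or rat) at 0.4 mg/mL protein, 37 °C, with an NADPH-regenerating system. Compound at 0.25 or 0.5 μM. Acetonitrile/diazepam quench, LC-MS quantitation. CLint from the first-order degradation rate constant.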

Data set [10] is described as follows: Toxicity in SCID mouse infected with Plasmodium falciparum 3D70087/N9 at 50 to 100 mg/kg, po for 4 consecutive days measured after 7 days of post infection. It is filed as organism-based. As to conditions: in vivo, 96 h, dose 50-100 mg/kg, time 4 day.
Data set [11] deals with Plasmodium falciparum. Kind of data set: Antimalarial activity against Plasmodium falciparum NF54 assessed as inhibition of parasite growth incubated for 72 hrs by [3H]hypoxanthine incorporation assay based liquid scintillation counting method.
The nature of data set [12]: Intrinsic clearance in rat liver microsomes at […] by LC-MS/MS analysis. Format: ADME, Microsome. An outline of the steps:
as §3

Data set [13] concerns Plasmodium falciparum. Kind of data set: Antiplasmodial activity against asexual blood stage Plasmodium falciparum 3D7 (MR4) infected in erythrocytes assessed as parasite reduction ratio at 10 times of IC50 concentration treated up to 120 hrs measured after 21 days of serial dilution. It is filed as functional. To be noted: time hrs <=120. A digest of the protocol: (§4)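 Samples taken every 24 h and washed free of drug. Viable parasites counted by limiting dilution: 3-fold serial dilutions, four independent series, growth scored at 21 days and confirmed at 28 days.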

The subject of data set [14] is Plasmodium falciparum. Kind of data set: Antiplasmodial activity against asexual blood stage Plasmodium falciparum 3D7 (MR4) infected in erythrocytes assessed as parasite clearance time for 99.9% organism. It is filed as functional. A digest of the protocol:
as §4

A short description of data set [15]: Intrinsic clearance in human liver microsomes at […] by LC-MS/MS analysis. Format: ADME, Microsome. An outline of the steps: as §3
Data set [16] can be described thus: Apparent permeability of the compound from apical to basolateral side in human Caco-2 cells at 20 uM measured after 120 mins by LC-MS analysis. It is filed as ADME, cell-based. A digest of the protocol: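 Caco-2 monolayers, apical-to-basolateral direction, in pH 7.4 HBSS with 20 mM HEPES on both sides. Donor at nominal 20 μM, 0.1% DMSO final. Flux followed over 120 min. Quantified by LC-MS with mass balance to derive Papp.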

Consider `CCc1cccc(CNC(=O)c2nc3cccc(COCc4ccc(C(=O)O)cc4)c3c(=O)[nH]2)c1`, for which the IC50 in the data set with Plasmodium falciparum [1] turned out to be 24 nM; with Plasmodium falciparum [3], 75 nM; in the data set on Plasmodium falciparum [5] it was 23 nM; in the data set with Plasmodium falciparum [7], 18 nM; in the data set on Plasmodium falciparum [11], 60 nM. Moreover, in data set [2], the Fu is 0.2%. Also, the results for the remaining at 2 h, 1000 ng/ml in [4] and in data set [6] were 100% and 93.4%, respectively. Further, the blood plasma ratio in [8] was determined as 0.62. Besides, the results for the CLH in data set [9], in [12] and in data set [15] were 183 uL/ml.millig, 36 uL/ml.millig and 35 uL/ml.millig, respectively. Also, the Activity entry in data set [10] is reported as “Non-Toxic”. In the data set on Plasmodium falciparum [13], the Ratio is reported as 4.6. The Time in the data set with Plasmodium falciparum [14] is 32 h. The Papp A→B at 2 h, 20 µM in [16] was 35 ×10⁻⁶ cm/s.
